Results from BindingDB's records for doi:10.1021/jm0301484 (Organix, 2003).
Several values for one entry are separate records, joined by “and”; a condition that tells them apart may be missing. Identical values can stand only once.

Columns and labels:
[1] = target: Sodium-dependent dopamine transporter; assay: In vitro affinity for dopamine transporter in Rhesus (Macaca mulatta) or Cynomolgus (Macaca fasicularis) monkey striata using [3H]WIN-35428 displacement.
In short: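 Caudate-putamen membranes homogenized in ice-cold 50 mM Tris-HCl pH 7.4 and washed by centrifugation. Competition with fixed [3H]WIN 35,428 (0.3 nM) at 4 mg original wet tissue/mL in 50 mM Tris-HCl with 100 mM NaCl. Incubated 2 h at 0-4 °C, filtered on GF/B presoaked in 0.1% BSA, scintillation counting. Triplicate, 2-3 brains; IC50.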

[2] = target: Sodium-dependent serotonin transporter; assay: In vitro affinity for serotonin transporter in Rhesus (Macaca mulatta) or Cynomolgus (Macaca fasicularis) monkey striata using [3H]citalopram displacement.
In short: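 Cynomolgus or rhesus caudate-putamen homogenised in ice-cold 50 mM Tris-HCl, pH 7.4, and washed by centrifugation. Membranes (4 mg original wet weight/mL) were incubated with 1 nM [3H]citalopram and a range of test drug concentrations in buffer with 100 mM NaCl, 2 h at 0–4 °C.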

Row | SMILES | IC50 [1] | IC50 [2]
1 | CCC(=O)C1C(c2ccc(F)cc2)CC2CCC1N2CCCN1CC[S][Re]2(=[O])[S]CC[N]2C(=O)C1 [(1R,12S) -N-[ (2-( (3'-N-propyl-3''alpha-(4-fluorophenyl)tropane-2''beta-propionyl) (2-mercaptoethyl)amino) -2-aminoethanethiolato]rhenium(v)oxide] | 0.003 µM and 0.0059 µM and 0.0015 µM | 
2 | COC(=O)C1C(c2ccc(F)cc2)CC2CCC1N2CCCN1CC[S][Re]2(=[O])[S]CC[N]2C(=O)C1 (stereo not drawn) [Diastereiosomer of [N-[2-[(3'-N'-Propyl-3''beta-(4-fluorophenyl)tropane-2''beta-carboxylic acid methyl ester)(2-mercaptoethyl)amino]acetyl]-2-aminoethanethiolato]rhenium(V) oxide] | 0.0038 µM and 0.0029 µM | 
3 | CCC(=O)C1=C(c2ccc(Cl)c(Cl)c2)CC2CCC1N2CCCN1CC[S][Re]2(=[O])[S]CC[N]2C(=O)C1 (stereo not drawn) [N-[ (2-( (3'-N-propyl-(1''R) -3''-(3,4-dichlorophenyl)trop-2''-ene-2''--1-propanoyl) (2-mercaptoethyl)amino)acetyl) -2-aminoethanethiolato)rhenium(V) oxide] | 1.2 µM | 2 µM
4 | COC(=O)C1=C(c2ccc(Cl)c(Cl)c2)CC2CCC1N2CCCN1CC[S][Re]2(=[O])[S]CC[N]2C(=O)C1 (stereo not drawn) [N-[ (2-( (3'-N-propyl-(1''R) -3''-(3,4-dichlorophenyl)trop-2''-ene-2''--carbomethoxy) (2-mercaptoethyl)amino)acetyl) -2-aminoethanethiolato)rhenium(V) oxide] | 0.06 µM | 1.69 µM
5 | CCC(=O)C1=C(c2ccc(F)cc2)CC2CCC1N2CCCN1CC[S][Re]2(=[O])[S]CC[N]2C(=O)C1 (stereo not drawn) [N-[ (2-( (3'-N-propyl-(1''R) -3''-(4-flurophenyl)trop-2''-ene-2''--1-propanoyl) (2-mercaptoethyl)amino)acetyl) -2-aminoethanethiolato)rhenium(V) oxide] | 0.66 µM | 2.1 µM
6 | CCC(=O)C1C(c2ccc(Cl)c(Cl)c2)CC2CCC1N2CCCN1CC[S][Re]2(=[O])[S]CC[N]2C(=O)C1 (stereo not drawn) [N-[ (2-( (3'-N-propyl-(1''R) -3''beta-(3,4-dichlorophenyl)tropane-2''-beta-1-propanoyl) (2-mercaptoethyl)amino)acetyl) -2-aminoethanethiolato)rhenium(V) oxide] | 0.005 µM and 0.0053 µM | 0.337 µM
7 | COC(=O)C1=C(c2ccc(F)cc2)CC2CCC1N2CCCN1CC[S][Re]2(=[O])[S]CC[N]2C(=O)C1 (stereo not drawn) [N-[ (2-( (3'-N-propyl-(1''R) -3''beta-(4-fluorophenyl)trop-2''-ene-2''--carbomethoxy) (2-mercaptoethyl)amino)acetyl) -2-aminoethanethiolato)rhenium(V) oxide] | 3.5 µM | 4 µM
8 | COC(=O)C1=C(c2ccc3ccccc3c2)CC2CCC1N2CCCN1CC[S][Re]2(=[O])[S]CC[N]2C(=O)C1 (configuration not stated) [O-1185] | 0.0634 µM | 0.964 µM
9 | COC(=O)C1C(c2ccc3ccccc3c2)CC2CCC1N2CCCN1CC[S][Re]2(=[O])[S]CC[N]2C(=O)C1 (configuration not stated) [O-2130] | 0.004 µM and 0.00364 µM | 0.12 µM
10 | COC(=O)C1C(c2ccc(Cl)c(Cl)c2)CC2CCC1N2CCC[N+]12CC[S][Re]13(=[O])[S]CC[N]3C(=O)C2 (stereo not drawn) [[N-[2-[(3'-N'-Propyl-3''beta-(3,4-dichlorophenyl)tropane-2''beta-carboxylic acid methyl ester)(2-mercaptoethyl)amino]acetyl]-2-aminoethanethiolato]rhenium(V) oxide] |  | 0.639 µM
